Source: ChEMBL document CHEMBL4359812, “Nitric Oxide-Releasing Selective Estrogen Receptor Modulators: A Bifunctional Approach to Improve the Therapeutic Index” (J Med Chem, 2019)
Active and inactive are the calls of the source. The calls are words filed in the database; no cut-off is given here.

What was measured:
[1] = test system: MEL-JUSO; experiment: Antiproliferative activity against human MelJuSo cells assessed as cell viability at 50 uM measured after 24 hrs by celltiter-blue assay relative to control; type: functional; settings: read-out: Activity
Procedure, shortened: (§1)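 Human melanoma cells seeded at 8.5 × 10^4 cells/well in 96-well plates and treated 24 h with test compound (up to 50 μM) against a DMSO control; viability read as in the group's earlier method. Three to five independent experiments (n = 9−15); mean ± SEM, ANOVA with Bonferroni post hoc test vs DMSO.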

[2] = Effect on ER/PI3K pathway in HUVEC assessed as change COX2 expression up to 1 uM measured after 24 hrs by Western blot analysis; type: ADME, cell-based; settings: human
Procedure, shortened: (§2)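 HUVEC treated 24 h with test compounds at various concentrations, with tamoxifen or 17β-estradiol as references, vs DMSO; COX-2 protein detected by Western blotting. Four independent experiments.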

[3] = test system: MEL-JUSO; experiment: Antiproliferative activity against human MelJuSo cells assessed as reduction in cell viability measured after 24 hrs by celltiter-blue assay; type: functional, cell-based; procedure, shortened: as §1
[4] = test system: A2058; experiment: Antiproliferative activity against human A2058 cells assessed as reduction in cell viability measured after 24 hrs by celltiter-blue assay; type: functional, cell-based; settings: A2058, 24 h; procedure, shortened: as §1
[5] = test system: A2058; experiment: Antiproliferative activity against human A2058 cells assessed as cell viability at 50 uM measured after 24 hrs by celltiter-blue assay relative to control; type: functional; settings: A2058, 24 h, read-out: Activity; procedure, shortened: as §1
[6] = target: T1, Estrogen receptor (Homo sapiens, UniProt P03372)
T1 sequence (P03372 whole entry): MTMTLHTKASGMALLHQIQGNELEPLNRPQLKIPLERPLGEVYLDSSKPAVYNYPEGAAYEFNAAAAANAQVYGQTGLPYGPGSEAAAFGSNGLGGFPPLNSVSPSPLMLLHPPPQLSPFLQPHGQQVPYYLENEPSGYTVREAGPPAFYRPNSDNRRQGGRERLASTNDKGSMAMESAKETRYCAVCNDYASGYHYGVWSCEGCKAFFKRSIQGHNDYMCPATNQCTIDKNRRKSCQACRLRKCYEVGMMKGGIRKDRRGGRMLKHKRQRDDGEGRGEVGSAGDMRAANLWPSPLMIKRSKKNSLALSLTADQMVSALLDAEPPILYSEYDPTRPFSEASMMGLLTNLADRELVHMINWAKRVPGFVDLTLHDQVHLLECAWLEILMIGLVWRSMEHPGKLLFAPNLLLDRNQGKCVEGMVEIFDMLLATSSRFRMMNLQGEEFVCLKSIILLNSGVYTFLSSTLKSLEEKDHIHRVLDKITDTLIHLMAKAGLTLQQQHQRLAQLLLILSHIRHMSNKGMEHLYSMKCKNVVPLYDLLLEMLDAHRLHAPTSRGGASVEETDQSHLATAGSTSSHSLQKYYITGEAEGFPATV

[7] = target: Estrogen receptor beta (Homo sapiens, UniProt Q92731)
[8] = Stability of the compound in human whole blood measured after 6 hrs by HPLC analysis; type: ADME, tissue-based
Procedure, shortened: (§3)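 Compound incubated 0 to 6 h in human whole blood at 37 °C; proteins precipitated 1:2 (v/v); supernatant analysed by reversed-phase C18 HPLC at 254 nm, water/MeCN gradient with 0.1% TFA, 3.0 mL/min at 50 °C.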

[9] = test system: HUVEC; experiment: (§4) Cytotoxicity against HUVEC assessed as cell viability at 50 uM measured after 24 hrs by celltiter-blue assay; type: cell-based; settings: human, huvec, 24 h, 50 µM; BLD = below limit of detection
Procedure, shortened: (§5)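 HUVEC grown in endothelial cell growth medium at 37 °C, seeded at 7 × 10^4 cells/well in 96-well plates, treated 24 h with test compound up to 50 μM, DMSO as control; viability read as in the group's earlier method.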

[10] = test system: MDA-MB-231; experiment: Antiproliferative activity against human MDA-MB-231 cells assessed as cell viability at 50 uM measured after 24 hrs by celltiter-blue assay relative to control; type: functional; settings: MDA-MB-231, 24 h, read-out: Activity
Procedure, shortened: (§6)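 Breast adenocarcinoma lines: MCF-7 grown in Leibovitz's L-15 with 10% FCS and 1% pen/strep without CO2; MDA-MB-231 grown in DMEM with 10% FCS and 1% pen/strep at 5% CO2; both at 37 °C. Viability measured after 24 h treatment at 50 μM vs DMSO. Three independent experiments (n = 9); mean ± SEM, ANOVA/Bonferroni.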

[11] = test system: MCF7; experiment: Antiproliferative activity against human MCF7 cells assessed as reduction in number of proliferating cells measured after 48 hrs by cell counting analysis; type: functional, cell-based
Procedure, shortened: (§7)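 MCF-7 (L-15 with 10% FCS, no CO2) and MDA-MB-231 (DMEM with 10% FCS, 5% CO2) treated 48 h with test compound over a concentration range, DMSO as control; proliferating cells counted. Four independent experiments (n = 8); mean ± SEM, ANOVA with Bonferroni post hoc test vs DMSO.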

[12] = Retention time of the compound in human whole blood by HPLC analysis; type: ADME, tissue-based; procedure, shortened: as §3
[13] = test system: MCF7; experiment: Antiproliferative activity against human MCF7 cells assessed as cell viability at 50 uM measured after 24 hrs by celltiter-blue assay relative to control; type: functional; settings: MCF7, 24 h, read-out: Activity; procedure, shortened: as §6
[14] = Effect on ER/PI3K pathway in HUVEC assessed as upregulation of COX2 expression measured after 24 hrs by Western blot analysis; type: ADME, cell-based; settings: human; procedure, shortened: as §2
[15] = test system: MDA-MB-231; experiment: Antiproliferative activity against human MDA-MB-231 cells assessed as reduction in number of proliferating cells measured after 48 hrs by cell counting analysis; type: functional, cell-based; procedure, shortened: as §7
[16] = test system: A2058; experiment: Antiproliferative activity against human A2058 cells assessed as reduction in number of proliferating cells at 25 uM measured after 48 hrs by cell counting analysis; type: functional, cell-based
Procedure, shortened: (§8)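 A2058 cells plated at 0.5 × 10^6 (24 h) or 0.35 × 10^6 (48 h) per well, Mel-Juso at 0.6 × 10^6 or 0.45 × 10^6. After 24 h cells were treated with 0−50 μM, DMSO as control, then counted electronically after 24 or 48 h. Three independent experiments; mean ± SEM, ANOVA/Bonferroni vs DMSO.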

[17] = test system: HUVEC; experiment: Cytotoxicity against HUVEC assessed as reduction in cell viability measured after 24 hrs by celltiter-blue assay; type: cell-based; settings: Homo sapiens; procedure, shortened: as §5
[18] = test system: MEL-JUSO; experiment: Antiproliferative activity against human MelJuSo cells assessed as reduction in number of proliferating cells at 25 uM measured after 48 hrs by cell counting analysis; type: functional, cell-based; procedure, shortened: as §8
[19] = Drug metabolism in pH 7.5 PBS assessed as nitric oxide release at 50 uM measured after 90 mins in presence of L-cysteine by 2,3-diaminonaphthalene-based fluorescence assay
Procedure, shortened: (§9)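 Compound incubated 90 min at 37 °C in PBS pH 7.5 alone, with human plasma, with 50 μM K3[Fe(CN)6], or with 5 mM L-cysteine. Nitrite reacted with 2,3-diaminonaphthalene under acid to give fluorescent naphthotriazole; HgCl2 added to release S-nitrosothiol-bound NO. Release given as % of 1 mol NO/mol compound; 3−4 experiments in duplicate (n = 6−8), mean ± SEM.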

[20] = Drug metabolism in pH 7.5 PBS assessed as free nitrite level at 50 uM measured after 90 mins in presence of L-cysteine by 2,3-diaminonaphthalene-based fluorescence assay; procedure, shortened: as §9
[21] = Drug metabolism in pH 7.5 PBS assessed as nitric oxide release at 50 uM measured after 90 mins in presence of K3[Fe(CN)6] by 2,3-diaminonaphthalene-based fluorescence assay; procedure, shortened: as §9
[22] = Drug metabolism in pH 7.5 PBS assessed as S-nitroso-thiol level at 50 uM measured after 90 mins in presence of L-cysteine by 2,3-diaminonaphthalene-based fluorescence assay; procedure, shortened: as §9
[23] = Effect on ER/PI3K pathway in HUVEC assessed as upregulation of COX2 expression up to 20 uM measured after 24 hrs by Western blot analysis; type: ADME, cell-based; settings: human; procedure, shortened: as §2
[24] = Drug metabolism in human whole blood assessed as nitric oxide release measured after 6 hrs by HPLC analysis; type: ADME, tissue-based; procedure, shortened: as §3
[25] = as §4; type: cell-based; settings: human, HUVEC cells; read-out: Activity; procedure, shortened: as §5
[26] = Drug metabolism in human whole blood assessed as 5d formation measured after 6 hrs by HPLC analysis; type: ADME, tissue-based; procedure, shortened: as §3
[27] = test system: MEL-JUSO; experiment: Antiproliferative activity against human MelJuSo cells assessed as reduction in number of proliferating cells at 50 uM measured after 48 hrs by cell counting analysis; type: functional, cell-based; procedure, shortened: as §8
[28] = test system: A2058; experiment: Antiproliferative activity against human A2058 cells assessed as reduction in number of proliferating cells at 50 uM measured after 48 hrs by cell counting analysis; type: functional, cell-based; procedure, shortened: as §8
[29] = Drug metabolism in pH 7.5 PBS assessed as nitric oxide release at 50 uM measured after 90 mins in presence of […] by 2,3-diaminonaphthalene-based fluorescence assay

Sequence of Estrogen receptor beta (Q92731 whole entry): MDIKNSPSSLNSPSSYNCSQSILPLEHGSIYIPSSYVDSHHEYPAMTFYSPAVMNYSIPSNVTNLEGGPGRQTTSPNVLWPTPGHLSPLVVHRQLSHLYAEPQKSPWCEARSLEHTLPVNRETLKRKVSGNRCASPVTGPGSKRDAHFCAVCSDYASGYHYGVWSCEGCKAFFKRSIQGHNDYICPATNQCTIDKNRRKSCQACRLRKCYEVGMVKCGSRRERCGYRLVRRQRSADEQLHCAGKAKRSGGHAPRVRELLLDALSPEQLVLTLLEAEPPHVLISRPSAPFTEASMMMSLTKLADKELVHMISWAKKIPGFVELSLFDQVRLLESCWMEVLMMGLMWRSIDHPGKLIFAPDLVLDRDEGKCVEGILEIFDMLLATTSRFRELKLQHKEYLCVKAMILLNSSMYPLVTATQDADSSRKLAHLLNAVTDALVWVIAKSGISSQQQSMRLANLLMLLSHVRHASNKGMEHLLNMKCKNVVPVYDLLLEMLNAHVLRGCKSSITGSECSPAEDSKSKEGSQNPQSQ

| Compound | viability at 50 µM [1] | viability at 50 µM [5] | IC50 [6] | IC50 [7] | Drug metabolism [19] | Drug metabolism [20] | Drug metabolism [21] | Drug metabolism [22] | also measured |
| --- | --- | --- | --- | --- | --- | --- | --- | --- | --- |
| CC/C(=C(\c1ccccc1)c1ccc(OCCN(C)C)cc1)c1ccccc1 [TAMOXIFEN] | 1% | 1.8% | – | – | – | – | – | – | Activity [2]: Active; EC50 [3]: 14.6 µM; EC50 [4]: 12.5 µM |
| CS(=O)(=O)c1ccc(C(CCCCO)=C(c2ccccc2)c2ccccc2)cc1 | 68.6% | 106% | > 5 µM | 1.4 µM | – | – | – | – | – |
| CS(=O)(=O)c1ccc(C(CCCCO)=C(c2ccc(F)cc2)c2ccc(F)cc2)cc1 | 20.5% | 17% | > 5 µM | 0.18 µM | – | – | – | – | Stability [8]: Stable; Activity [9]: Bld; viability at 50 µM [10]: 86.4%; EC50 [3]: 34.9 µM; EC50 [4]: 39.9 µM; Activity [11]: Dose-dependent effect; Retention_time [12]: 14.5 min; viability at 50 µM [13]: 72.2%; Activity [14]: Dose-dependent effect; Activity [15]: Dose-dependent effect; Activity [16]: Active; EC50 [17]: 19.6 µM; Activity [18]: Active |
| CC(=O)Oc1ccccc1C(=O)Oc1ccc(CO[N+](=O)[O-])cc1 | – | – | – | – | 4.4% | 0.8% | 0.2% | 3.6% | – |
| CS(=O)(=O)c1ccc(C(CCCO[N+](=O)[O-])=C(c2ccccc2)c2ccccc2)cc1 | 96.5% | 117% | > 5 µM | 2.7 µM | 2% | 0.7% | 1.5% | 1.3% | – |
| CS(=O)(=O)c1ccc(C(CCCCO[N+](=O)[O-])=C(c2ccc(F)cc2)c2ccc(F)cc2)cc1 | 101% | 106% | > 5 µM | 0.2 µM | 3.8% | 0.4% | 2.5% | 3.4% | Activity [23]: Not Active; Drug metabolism [24]: Metabolite_Detected; viability at 24 h, 50 µM [25]: 91.1%; viability at 50 µM [10]: 91.3%; Drug metabolism [26]: Metabolite_Detected; Activity [27]: inactive; Retention_time [12]: 16.4 min; viability at 50 µM [13]: 82.8%; Activity [28]: inactive |
| CS(=O)(=O)c1ccc(C(CCCO)=C(c2ccccc2)c2ccccc2)cc1 | 52.7% | 63% | > 5 µM | 1.5 µM | – | – | – | – | – |
| O=S(=O)(NO)c1ccccc1 | – | – | – | – | 3.6% | 0.3% | 48.3% | 3.3% | Drug metabolism [29]: 33.5% |
| CS(=O)(=O)c1ccc(C(CCCCO[N+](=O)[O-])=C(c2ccccc2)c2ccccc2)cc1 | 87.1% | 120% | > 5 µM | 1.3 µM | 0.5% | 0.9% | 1.1% | 0.4% | Drug metabolism [29]: 0.1% |
| CS(=O)(=O)c1ccc(C(CCCO[N+](=O)[O-])=C(c2ccc(F)cc2)c2ccc(F)cc2)cc1 | 91.5% | 107% | > 5 µM | > 5 µM | 2% | 0.1% | 0.1% | 1.9% | Drug metabolism [29]: 2.2% |
| CS(=O)(=O)c1ccc(C(CCCO)=C(c2ccc(F)cc2)c2ccc(F)cc2)cc1 | 31.4% | 47.6% | > 5 µM | 3 µM | – | – | – | – | EC50 [3]: 36.3 µM; EC50 [4]: 27.5 µM |
| CCCCC(=C(c1ccc(F)cc1)c1ccc(F)cc1)c1ccc(S(C)(=O)=O)cc1 | 75.4% | 117% | – | – | – | – | – | – | – |
